Values belong to the compound of their own block, whether it stands above or below them.
Assays:
[1] = system: A-431; assay: Cytotoxicity against human A431 cells; type: functional, cell-based
[2] = system: Chorioallantoic membrane; assay: Antiangiogenic activity in Leghorn chicken egg chorioallantoic membrane assessed as inhibition of human VEGF-165/bFGF-induced blood vessels formation measured after 40 hrs by microscopic method; type: functional, tissue-based; conditions: Gallus gallus
[3] = Inhibition of bovine brain tubulin assembly preincubated for 15 mins followed by GTP addition measured for 20 mins by spectrophotometric method; parameters: species or system Bos taurus
[4] = system: HeLa; assay: Growth inhibition of human HeLa cells measured after 96 hrs by sulforhodamine B assay; type: functional, cell-based
Summary of the method: (§1)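 Exposed 96 h to varying compound concentrations in 0.5% DMSO. Cell protein measured by sulforhodamine B; IC50 = concentration halving the increase in cell protein versus untreated cultures.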

[5] = system: OVCAR-8; assay: Growth inhibition of human OVCAR8 cells measured after 96 hrs by sulforhodamine B assay; type: functional, cell-based; conditions: OVCAR-8, 96 h
[6] = system: NCI/ADR-RES; assay: Growth inhibition of human NCI/ADR-RES cells over expressing Pgp measured after 96 hrs by sulforhodamine B assay; type: functional, cell-based
[7] = system: HeLa; assay: Growth inhibition of human HeLa cells over expressing beta3-tubulin measured after 96 hrs by sulforhodamine B assay; type: functional, cell-based; summary of the method: as §1

IC50 [3]: > 20000 nM
SMILES: COc1ccc(N(C)c2nc(N)nc3c(Cc4ccccc4)c[nH]c23)cc1
IC50 [1]: 700 nM | IC50 [2]: 2300 nM

IC50 [4]: 60 nM
SMILES: COc1ccc2c(c1)CCCN2c1nc(C)nc2c(Cc3ccccc3)cn(C)c12

IC50 [5]: 5 nM | IC50 [4]: 5.3 nM | IC50 [7]: 16 nM
SMILES: CC(=O)O[C@H]1C(=O)[C@@]2(C)[C@H]([C@H](OC(=O)c3ccccc3)[C@]3(O)C[C@H](OC(=O)[C@H](O)[C@@H](NC(=O)c4ccccc4)c4ccccc4)C(C)=C1C3(C)C)[C@]1(OC(C)=O)CO[C@@H]1C[C@@H]2O [PACLITAXEL]
IC50 [6]: 2500 nM

IC50 [3]: 13000 nM
SMILES: COc1ccc2c(c1)CCCN2c1nc(N)nc2c(Cc3ccccc3)c[nH]c12

From ChEMBL document CHEMBL3997769, “Discovery and preclinical evaluation of 7-benzyl-N-(substituted)-pyrrolo[3,2-d]pyrimidin-4-amines as single agents with microtubule targeting effects along with triple-acting angiokinase inhibition as antitumor agents” (Bioorg Med Chem, 2017)
